Key:
[1] = test system: C. albicans SC5314 (disseminated candidiasis in BALB/c mice); experiment: Active vaccination; assay type: in vivo, Candida albicans; conditions: mimotope-pulsed DCs; lethal i.v. challenge; extended observation
BALB/c mice = experiment: Serum antibody ELISA after immunization with antigen-pulsed dendritic cells; assay type: in vivo, mouse; conditions: after first booster; mimotope-pulsed DCs i.p.; sera diluted 1:200
Method in brief: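 Female BALB/c mice, 5–7 weeks old. Bone-marrow DCs pulsed with peptide antigen (1 μM) on day 6, matured with PGE₂ (10⁻⁷M) plus LPS (2 μg/ml) for 24h from day 7, washed on day 9. 5 × 10⁵ DCs in DPBS given i.p., with i.p. boosts of fresh pulsed DCs without adjuvant at days 14 and 28. Controls received DCs or DPBS. Sera diluted 1:200 and tested by ELISA.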

Sequence | Protection against disseminated candidiasis (mimotope vaccination) [1] | Antibody ELISA titers in immune sera against the mimotope (BALB/c mice)
SWYEGLRLI [PS55] | neither of the two other mimotopes PS55 or PS76 induced protection | –
WVPPGSWYL [PS2] | – | highest
YRQFVTGFW [PS76] | neither of the two other mimotopes PS55 or PS76 induced protection | –
SYLTTGGFW [PS28] | – | highest
HYKTYGGYW [PS31] | – | highest

Source: publication PMC6497404 (Vaccine, 2019)
